Assay results from ChEMBL document CHEMBL3593207, “Imidazole clubbed 1,3,4-oxadiazole derivatives as potential antifungal agents” (2015).
Values after ≈ are worked out from the molar mass of the structure shown. Values belong to the compound of their own block, whether it stands above or below them.

How the values were obtained:
[1] = system: Candida albicans; experiment: Cytotoxicity against Candida albicans ATCC 10261 at MIC after 24 hrs by WST1 assay; assay type: functional
How it was run: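 Candida cells were exposed to MIC and sub-MIC levels for 24 h in microplates, then to WST-1/CEC dye for 30 min at 37 °C. Plates were shaken 1 min and the reaction stopped with 1% SDS. Formazan was read at 450 nm. % cytotoxicity = 100 × (cell control − experimental)/cell control. Triplicates, mean ± SD.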

[2] = system: Candida albicans; experiment: Inhibition of ergosterol biosynthesis in Candida albicans ATCC 10261 assessed as ergosterol content at 1/2 MIC after 16 hrs by spectrophotometer analysis; assay type: functional; parameters: scale not given: the % may be the effect or the level left
How it was run: (§1)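 Cells were pelleted and washed, and wet weight taken. Pellets were saponified in 25% alcoholic KOH at 85 °C for 1 h. Sterols were extracted into n-heptane/water. Ergosterol content is expressed relative to untreated control cells.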

[3] = system: Candida albicans; experiment: Inhibition of ergosterol biosynthesis in Candida albicans ATCC 10261 assessed as ergosterol content at MIC after 16 hrs by spectrophotometer analysis; assay type: functional; parameters: scale not given: the % may be the effect or the level left; how it was run: as §1
[4] = system: Candida tropicalis; experiment: Inhibition of ergosterol biosynthesis in Candida tropicalis ATCC 750 assessed as ergosterol content at 1/2 MIC after 16 hrs by spectrophotometer analysis; assay type: functional; parameters: scale not given: the % may be the effect or the level left; how it was run: as §1
[5] = system: Candida tropicalis; experiment: Inhibition of ergosterol biosynthesis in Candida tropicalis ATCC 750 assessed as ergosterol content at MIC after 16 hrs by spectrophotometer analysis; assay type: functional; parameters: scale not given: the % may be the effect or the level left
How it was run: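 Cells were harvested, washed, and wet pellet weight recorded. Pellets were saponified in 3 mL 25% alcoholic KOH at 85 °C for 1 h, then sterols extracted into n-heptane. Ergosterol is expressed relative to untreated control cells.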

[6] = system: Candida albicans; experiment: Inhibition of ergosterol biosynthesis in Candida albicans 2323 assessed as ergosterol content at 1/2 MIC after 16 hrs by spectrophotometer analysis; assay type: functional; parameters: scale not given: the % may be the effect or the level left; how it was run: as §1
[7] = system: Candida albicans; experiment: Inhibition of ergosterol biosynthesis in Candida albicans 2323 assessed as ergosterol content at MIC after 16 hrs by spectrophotometer analysis; assay type: functional; parameters: scale not given: the % may be the effect or the level left; how it was run: as §1
[8] = system: Candida albicans; experiment: Inhibition of ergosterol biosynthesis in Candida albicans 2367 assessed as ergosterol content at 1/2 MIC after 16 hrs by spectrophotometer analysis; assay type: functional; parameters: scale not given: the % may be the effect or the level left; how it was run: as §1
[9] = system: Candida albicans; experiment: Inhibition of ergosterol biosynthesis in Candida albicans 2367 assessed as ergosterol content at MIC after 16 hrs by spectrophotometer analysis; assay type: functional; parameters: scale not given: the % may be the effect or the level left; how it was run: as §1
[10] = system: Candida albicans; experiment: Inhibition of ergosterol biosynthesis in Candida albicans 2779 assessed as ergosterol content at 1/2 MIC after 16 hrs by spectrophotometer analysis; assay type: functional; parameters: scale not given: the % may be the effect or the level left; how it was run: as §1
[11] = system: Candida albicans; experiment: Inhibition of ergosterol biosynthesis in Candida albicans 2779 assessed as ergosterol content at MIC after 16 hrs by spectrophotometer analysis; assay type: functional; parameters: scale not given: the % may be the effect or the level left; how it was run: as §1
[12] = system: Candida tropicalis; experiment: Inhibition of ergosterol biosynthesis in Candida tropicalis 2029 assessed as ergosterol content at 1/2 MIC after 16 hrs by spectrophotometer analysis; assay type: functional; parameters: scale not given: the % may be the effect or the level left; how it was run: as §1
[13] = system: Candida tropicalis; experiment: Inhibition of ergosterol biosynthesis in Candida tropicalis 2029 assessed as ergosterol content at MIC after 16 hrs by spectrophotometer analysis; assay type: functional; parameters: scale not given: the % may be the effect or the level left; how it was run: as §1
[14] = system: Candida tropicalis; experiment: Inhibition of ergosterol biosynthesis in Candida tropicalis 2356 assessed as ergosterol content at 1/2 MIC after 16 hrs by spectrophotometer analysis; assay type: functional; parameters: scale not given: the % may be the effect or the level left; how it was run: as §1
[15] = system: Candida tropicalis; experiment: Inhibition of ergosterol biosynthesis in Candida tropicalis 2356 assessed as ergosterol content at MIC after 16 hrs by spectrophotometer analysis; assay type: functional; parameters: scale not given: the % may be the effect or the level left; how it was run: as §1
[16] = system: Candida albicans; experiment: Antifungal activity against Candida albicans ATCC 10261 by broth microdilution assay; assay type: functional
How it was run: (§2)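 CLSI M27-A3 broth microdilution. Compounds diluted to 1 mg/ml in 1% DMSO. Fluconazole (1 mg/ml) served as positive control, 1% DMSO as vehicle control, with media and culture controls. Triplicate at each concentration, repeated thrice. Inocula came from YPDA stocks subcultured in broth for 48 h at 37 °C.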

[17] = system: Candida tropicalis; experiment: Antifungal activity against Candida tropicalis ATCC 750 by broth microdilution assay; assay type: functional; how it was run: as §2
[18] = system: Candida albicans; experiment: Antifungal activity against clinical isolates of Candida albicans 2323 by broth microdilution assay; assay type: functional; how it was run: as §2
[19] = system: Candida albicans; experiment: Antifungal activity against clinical isolates of Candida albicans 2367 by broth microdilution assay; assay type: functional; how it was run: as §2
[20] = system: Candida albicans; experiment: Antifungal activity against clinical isolates of Candida albicans 2779 by broth microdilution assay; assay type: functional; how it was run: as §2
[21] = system: Candida tropicalis; experiment: Antifungal activity against clinical isolates of Candida tropicalis 2029 by broth microdilution assay; assay type: functional; how it was run: as §2
[22] = system: Candida tropicalis; experiment: Antifungal activity against clinical isolates of Candida tropicalis 2356 by broth microdilution assay; assay type: functional; how it was run: as §2
[23] = system: Candida albicans; experiment: Antifungal activity against Candida albicans ATCC 10261 at half MIC after 48 hrs by disc diffusion assay; assay type: functional
How it was run: (§3)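 Cells (10^3 cells ml−1) grown in YPD were mixed into molten agar (~40 °C) and poured into 100-mm plates. Filter discs (4 mm) were spotted with 10 µl of compound at 1/2 × MIC, MIC or 2 × MIC. Fluconazole and 1% DMSO were the controls. Plates were incubated at 37 °C for 48 h and inhibition zone diameters recorded in mm.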

[24] = system: Candida albicans; experiment: Antifungal activity against Candida albicans ATCC 10261 at MIC after 48 hrs by disc diffusion assay; assay type: functional; how it was run: as §3
[25] = system: Candida albicans; experiment: Antifungal activity against Candida albicans ATCC 10261 at 2 times MIC after 48 hrs by disc diffusion assay; assay type: functional; how it was run: as §3
[26] = system: Candida tropicalis; experiment: Antifungal activity against Candida tropicalis ATCC 750 at half MIC after 48 hrs by disc diffusion assay; assay type: functional; how it was run: as §3
[27] = system: Candida tropicalis; experiment: Antifungal activity against Candida tropicalis ATCC 750 at MIC after 48 hrs by disc diffusion assay; assay type: functional; how it was run: as §3
[28] = system: Candida tropicalis; experiment: Antifungal activity against Candida tropicalis ATCC 750 at 2 times MIC after 48 hrs by disc diffusion assay; assay type: functional; how it was run: as §3
[29] = system: Candida albicans; experiment: Antifungal activity against clinical isolates of Candida albicans 2323 at half MIC after 48 hrs by disc diffusion assay; assay type: functional; how it was run: as §3
[30] = system: Candida albicans; experiment: Antifungal activity against clinical isolates of Candida albicans 2323 at MIC after 48 hrs by disc diffusion assay; assay type: functional; how it was run: as §3
[31] = system: Candida albicans; experiment: Antifungal activity against clinical isolates of Candida albicans 2323 at 2 times MIC after 48 hrs by disc diffusion assay; assay type: functional; how it was run: as §3
[32] = system: Candida albicans; experiment: Antifungal activity against clinical isolates of Candida albicans 2367 at half MIC after 48 hrs by disc diffusion assay; assay type: functional; how it was run: as §3
[33] = system: Candida albicans; experiment: Antifungal activity against clinical isolates of Candida albicans 2367 at MIC after 48 hrs by disc diffusion assay; assay type: functional; how it was run: as §3
[34] = system: Candida albicans; experiment: Antifungal activity against clinical isolates of Candida albicans 2367 at 2 times MIC after 48 hrs by disc diffusion assay; assay type: functional; how it was run: as §3
[35] = system: Candida albicans; experiment: Antifungal activity against clinical isolates of Candida albicans 2779 at half MIC after 48 hrs by disc diffusion assay; assay type: functional; how it was run: as §3
[36] = system: Candida albicans; experiment: Antifungal activity against clinical isolates of Candida albicans 2779 at MIC after 48 hrs by disc diffusion assay; assay type: functional; how it was run: as §3
[37] = system: Candida albicans; experiment: Antifungal activity against clinical isolates of Candida albicans 2779 at 2 times MIC after 48 hrs by disc diffusion assay; assay type: functional; how it was run: as §3
[38] = system: Candida tropicalis; experiment: Antifungal activity against clinical isolates of Candida tropicalis 2029 at half MIC after 48 hrs by disc diffusion assay; assay type: functional; how it was run: as §3
[39] = system: Candida tropicalis; experiment: Antifungal activity against clinical isolates of Candida tropicalis 2029 at MIC after 48 hrs by disc diffusion assay; assay type: functional; how it was run: as §3
[40] = system: Candida tropicalis; experiment: Antifungal activity against clinical isolates of Candida tropicalis 2029 at 2 times MIC after 48 hrs by disc diffusion assay; assay type: functional; how it was run: as §3
[41] = system: Candida tropicalis; experiment: Antifungal activity against clinical isolates of Candida tropicalis 2356 at half MIC after 48 hrs by disc diffusion assay; assay type: functional; how it was run: as §3
[42] = system: Candida tropicalis; experiment: Antifungal activity against clinical isolates of Candida tropicalis 2356 at MIC after 48 hrs by disc diffusion assay; assay type: functional; how it was run: as §3
[43] = system: Candida tropicalis; experiment: Antifungal activity against clinical isolates of Candida tropicalis 2356 at 2 times MIC after 48 hrs by disc diffusion assay; assay type: functional; how it was run: as §3
[44] = system: Candida tropicalis; experiment: Cytotoxicity against Candida tropicalis ATCC 750 at MIC after 24 hrs by WST1 assay

- MIC [16]: 16 µg/mL (≈ 46.2 µM)
- MIC [17]: 16 µg/mL (≈ 46.2 µM)
- MIC [18]: 32 µg/mL (≈ 92.4 µM)
- MIC [19]: 32 µg/mL (≈ 92.4 µM)
- MIC [20]: 64 µg/mL (≈ 185 µM)
- MIC [21]: 32 µg/mL (≈ 92.4 µM)
- MIC [22]: 125 µg/mL (≈ 361 µM)
SMILES: CCc1ccnc(-c2nccn2Cc2nnc(-c3ccc(N)cc3)o2)c1
- Activity [1]: 87.27%
- Activity [2]: 57%
- Activity [3]: 98%
- Activity [4]: 41%
- Activity [5]: 98%
- Activity [6]: 43%
- Activity [7]: 89%
- Activity [8]: 45%
- Activity [9]: 81%
- Activity [10]: 42%
- Activity [11]: 81%
- Activity [12]: 44%
- Activity [13]: 84%
- Activity [14]: 52%
- Activity [15]: 86%
- inhibition zone (IZ) [23]: 7 mm
- inhibition zone (IZ) [24]: 10 mm
- inhibition zone (IZ) [25]: 13 mm
- inhibition zone (IZ) [26]: 5 mm
- inhibition zone (IZ) [27]: 9 mm
- inhibition zone (IZ) [28]: 13 mm
- inhibition zone (IZ) [29]: 0 mm
- inhibition zone (IZ) [30]: 4 mm
- inhibition zone (IZ) [31]: 7 mm
- inhibition zone (IZ) [32]: 2 mm
- inhibition zone (IZ) [33]: 5 mm
- inhibition zone (IZ) [34]: 7 mm
- inhibition zone (IZ) [35]: 1 mm
- inhibition zone (IZ) [36]: 8 mm
- inhibition zone (IZ) [37]: 11 mm
- inhibition zone (IZ) [38]: 2 mm
- inhibition zone (IZ) [39]: 5 mm
- inhibition zone (IZ) [40]: 8 mm
- inhibition zone (IZ) [41]: 0 mm
- inhibition zone (IZ) [42]: 4 mm
- inhibition zone (IZ) [43]: 7 mm
- Activity [44]: 80.81%

- MIC [16]: > 1000 µg/mL
- MIC [17]: > 1000 µg/mL
- MIC [18]: > 1000 µg/mL
- MIC [19]: > 1000 µg/mL
- MIC [20]: > 1000 µg/mL
- MIC [21]: > 1000 µg/mL
- MIC [22]: > 1000 µg/mL
SMILES: CCc1ccnc(-c2nccn2Cc2nnc(-c3ccccc3N)o2)c1
